Assay outcomes from PubChem BioAssay.
An excerpt weighted towards active compounds, which were near 1.8% of everything screened.
TDP2 inh – TDP2 (human) inhibition, absorbance primary screen; recombinant TDP2, T5PNP hydrolysis, p-nitrophenol absorbance 415 nm; inhibition, % at 12.8 µM; actives 0.34% (n = 370,000); AID 720702; O95551;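 active means inhibition above the mean of all tested compounds plus 3 SD, set per campaign, cut at about 25% in these data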;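 further: 0% = DMSO with enzyme and 100% = buffer with substrate but no TDP2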
Target sequence (O95551 whole entry, looked up): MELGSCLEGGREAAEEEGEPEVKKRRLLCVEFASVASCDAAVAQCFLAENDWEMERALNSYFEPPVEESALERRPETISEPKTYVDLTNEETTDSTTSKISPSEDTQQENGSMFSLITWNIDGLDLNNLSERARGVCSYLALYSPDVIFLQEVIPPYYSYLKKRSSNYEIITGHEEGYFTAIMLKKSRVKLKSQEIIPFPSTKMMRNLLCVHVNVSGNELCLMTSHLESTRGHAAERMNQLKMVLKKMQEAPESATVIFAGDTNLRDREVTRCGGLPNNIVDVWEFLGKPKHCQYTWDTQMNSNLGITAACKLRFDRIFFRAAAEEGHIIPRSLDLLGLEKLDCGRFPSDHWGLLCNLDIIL
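test system = human TDP2 enzyme | input = TDP2 enzyme at 120 nM final | medium = 50 mM Tris-HCl pH 7.5 with Mg2+, KCl, DTT, BSA | also added = T5PNP substrate, 5 mM | times = 2 h at 37 °C | technique = epi absorbance | benchmarks = high control without enzyme, low control DMSO plus TDP2 | replication = each compound tested once, singlicate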
MBD2 inh – inhibitors of human MBD2 binding to methylated oligonucleotide; TR-FRET; inhibition, % at 4.4 µM; actives 0.31% (n = 370,000); AID 686964; in the data active means inhibition above about 13%
LEDGF integ inh – blocks HIV-1 LEDGF/p75-dependent DNA integration; actives 0.64% (n = 370,000); inhibition, % at 3.7 µM; TR-FRET IN-LEDGF/p75 DNA integration, Eu/Cy5;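 active means inhibition above the screen-wide mean plus 3 SD, cut at about 13% in these data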;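 further: signal is the Cy5 over europium emission ratio at 671 and 618 nm; 0% = plate median of compound wells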
UHRF1 binding – human UHRF1 methylated DNA binding inhibitors; actives 0.75% (n = 370,000); UHRF1 binding to methylated oligo, TR-FRET; AID 687016; Q96T88; inhibition, % at 4.4 µM; in the data active means inhibition above about 21%;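 further: UHRF1 SRA domain binding a hemimethylated CpG hairpin DNA probe; 0% = median of test compound wells and 100% = reference inhibitor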
Casp6 inh – inhibitors of human caspase-6 | P55212 | purified caspase-6, Z-VEID-R110 cleavage fluorescence | inhibition, % at 12.5 µM | actives 0.53% (n = 350,000) | AID 686996;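 active means mean inhibition across replicates at least about 35%, with every replicate also reaching that limit, limit read from the data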;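 further: 0% = median of neutral control wells and 100% = no fluorescence left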
Target sequence (P55212 24-179 limits assumed): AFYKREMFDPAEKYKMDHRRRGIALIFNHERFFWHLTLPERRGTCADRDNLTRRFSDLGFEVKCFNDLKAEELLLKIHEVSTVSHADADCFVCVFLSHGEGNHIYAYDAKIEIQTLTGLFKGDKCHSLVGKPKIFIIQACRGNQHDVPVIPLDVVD
Target sequence (P55212 194-293 limits assumed): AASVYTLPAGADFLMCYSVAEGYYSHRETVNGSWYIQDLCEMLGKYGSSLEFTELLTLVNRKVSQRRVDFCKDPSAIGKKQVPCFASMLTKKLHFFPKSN
NSD2 inh – blocks human histone methyltransferase NSD2 | O96028 | NSD2 peptide methylation, AlphaScreen, 120 min | inhibition, % at 12.5 µM | actives 0.54% (n = 310,000) | AID 743445; in the data active means inhibition above about 50%
* marks the source's active call; other numbers are inactive results; / = no result given.

SMILES	TDP2 inh	MBD2 inh	LEDGF integ inh	UHRF1 binding	Casp6 inh	NSD2 inh
CSc1ccc(/C=N/Nc2cccc(C(=O)O)c2)cc1	/	/	/	/	/	99.5*
CN(Cc1ccccc1)C(=O)C1CCN(S(=O)(=O)c2ccc3nc4c(c(C(=O)O)c3c2)CCCC4)CC1	4.3	2.2	4.6	1.1	61.6*	5.7
O=C1Nc2ccc(C(=O)O)c(O)c2C1=O	-7.1	-10.2	5.3	-0.2	39.5*	4.2
CCCC(=O)C1=C(O)C(C(=O)OC)C(C)(C)CC1=Nc1ccc(N)cc1 (centres undefined)	5.4	3.3	0.1	0.8	/	0.7
C[C@H](CO)N1C[C@H](C)[C@H](CN(C)C(=O)Nc2ccc(F)cc2)Oc2c(NC(=O)Nc3cccc4ccccc34)cccc2C1=O	/	/	/	/	-1.1	/
CCC(=O)Nc1ccc(N2CCOCC2)c(S(=O)(=O)Nc2ccc(Cl)cc2)c1	3.8	-1.9	1.6	45.1*	4.9	0.8
C[C@@H]1CCCCO[C@H](CN(C)Cc2ccc(C(=O)O)cc2)[C@H](C)CN([C@@H](C)CO)C(=O)c2cc(NC(=O)NC3CCCCC3)ccc2O1	/	/	/	/	0.0	/
C[C@@H]1CCCCO[C@@H](CN(C)C(=O)NC2CCCCC2)[C@@H](C)CN([C@@H](C)CO)C(=O)c2cc(NC(=O)c3ccccc3)ccc2O1	/	/	/	/	1.1	/
O=C(C[C@H]1C[C@@H]2c3cc(NC(=O)CC4CC4)ccc3O[C@@H]2[C@H](CO)O1)NCc1cccc(F)c1	/	/	/	/	-3.4	/
CCCOc1cc2c(C#N)c(N3CCCC3)nc(N)c2c(N)n1	2.3	-5.3	-2.1	-14.5	38.7*	/
OCCNc1ncnc2c1ncn2[C@H]1CN(Cc2cccs2)C[C@@H](CO)O1	-3.4	1.6	2.1	25.8*	-2.1	-2.4
COc1ccccc1-c1cnc2c(c1)C(=O)N([C@@H](C)CO)C[C@@H](C)[C@H](CN(C)Cc1ccncc1)O2	/	/	/	/	-1.4	/
C[C@H](O)[C@@H]1CN2CCc3c([nH]c4ccccc34)[C@@H]2C[C@@H]1N(C)C(=O)Nc1cccc2ccccc12	13.0	-8.8	3.6	-9.2	6.2	/
CCOC(=O)[C@@H]1[C@H]2COc3cc(OC)ccc3[C@H]2N2C(=O)N(c3cccc(F)c3)C(=O)[C@]12C	-6.4	4.4	0.3	-0.1	51.4*	/
COc1ccc(S(=O)(=O)N=Nc2c(O)[nH]c3ccccc23)cc1	2.8	13.4*	9.7	45.9*	26.0	/
C=CCN1C(=O)/C(=C/c2ccc(OCC(=O)O)cc2)S/C1=N/c1nccs1	1.9	-6.2	2.2	-1.3	38.2*	1.3
COc1ccccc1NS(=O)(=O)c1cccc(NC(=O)Nc2ccc(Cl)cc2)c1	-20.9	4.2	4.8	25.9*	6.4	0.4
O=C(C[C@H]1C[C@@H]2c3cc(NC(=O)C4CCOCC4)ccc3O[C@@H]2[C@H](CO)O1)NCc1cccc(F)c1	/	/	/	/	0.2	/
O=C(NNC(=O)c1cccs1)c1ccc([N+](=O)[O-])cc1	-15.1	-0.7	3.4	20.7*	-0.2	0.6
NNS(=O)(=O)c1ccc2c(c1)Cc1cc(S(=O)(=O)NN)ccc1-2	-5.6	3.8	5.7	5.1	48.3*	-2.0
O=C1NN(c2ccccc2)C(=O)/C1=C\c1coc2ccc(O)cc2c1=O	-14.1	5.0	-0.1	5.1	39.1*	10.5
Cc1ccc(C=C2C(=O)c3ccccc3C2=O)o1	10.4	-1.5	8.2	9.7	/	34.7
O=C(C[C@H]1CC[C@@H](NC(=O)Nc2ccc3c(c2)OCO3)[C@H](CO)O1)NCc1ccccc1	/	/	/	/	0.2	/
COc1cc(CCC(=O)Nc2ccc(C)c(S(=O)(=O)N(C)C)c2)cc(OC)c1OC	6.6	8.0	0.0	21.4*	/	-3.3
C[C@@H]1CN([C@H](C)CO)C(=O)Cc2cc(NC(=O)Cc3ccccc3)ccc2O[C@@H]1CN(C)Cc1ccc2c(c1)OCO2	/	/	/	/	-0.3	/
SMILES	TDP2 inh	MBD2 inh	LEDGF integ inh	UHRF1 binding	Casp6 inh	NSD2 inh
COCCCNC(=O)C1CCN(S(=O)(=O)c2ccc3nc4c(c(C(=O)O)c3c2)CCCCC4)CC1	10.7	1.3	-2.4	1.3	-0.5	42.0
Cc1ccc(C)c(S(=O)(=O)N2CCN(C(C)C(=O)Nc3ccccc3-c3ccccc3)CC2)c1 (centres undefined)	-9.4	6.2	-2.9	1.5	35.1*	/
COc1cc(C(F)(F)F)nc2ccc(C#CCOC(=O)Nc3ccccc3)cc12	2.8	5.2	-1.2	21.1*	-2.0	1.1
COc1ccc(CNC(=O)CN2C(=O)NC3(CCCCCC3)C2=O)cc1	-2.2	2.5	-1.0	7.6	0.3	-1.4
Cc1ccnc2nc(C(=O)Nc3ccc4c(c3)OCO4)nn12	-4.2	10.2	1.6	23.0*	/	/
O=C(COc1cccnc1[N+](=O)[O-])NC1CCS(=O)(=O)C1 (centres undefined)	-5.9	8.4	2.9	26.5*	/	-4.2
CN1Cc2sc(NC(=S)NC(=O)c3ccccc3)c(C#N)c2CC1(C)C	-17.9	20.8*	-8.5	29.4*	-25.9	6.2
COC(=O)c1sccc1NC(=O)Nc1ccccc1F	-4.2	2.6	-1.4	23.1*	-1.3	-2.2
CC(C)NC(=O)N(C)C[C@@H]1Oc2cc(C#C[C@@H](C)O)ccc2S(=O)(=O)N([C@H](C)CO)C[C@H]1C	/	/	/	/	-0.7	/
COc1ccccc1CNc1nc(Nc2ccccc2-n2cccn2)c2sccc2n1	-15.7	2.0	4.7	-3.1	42.9*	-0.2
COC(=O)[C@H](CC(C)C)N(CCc1cn(CC2CCCCC2)nn1)S(=O)(=O)c1ccc(F)cc1Br	2.7	4.6	-0.7	2.2	/	/
O=C(CSc1ccc(Cl)cc1)Nc1cccc(-c2nc3ncccc3o2)c1	-11.7	2.1	-3.1	0.1	/	0.3
CCc1ccc(S(=O)(=O)Nc2ccc(-c3ccc4nncn4n3)cc2)s1	-2.5	0.1	-4.2	23.4*	-0.8	1.3
O=C(O)c1ccccc1NC(c1ccccc1)c1ccc2cccnc2c1O (centres undefined)	-0.2	-4.0	-4.8	-7.1	11.9	/
COc1cc(O)c(CC=C(C)C)c(O)c1C(=O)CCc1ccc(O)cc1	5.8	1.1	-2.8	22.6*	-1.1	/
CCCc1cn(CC[C@H]2CC[C@@H](NC(=O)Cc3cccnc3)[C@H](CO)O2)nn1	/	/	/	/	-4.3	/
C[C@@H]1CN([C@H](C)CO)C(=O)c2cccc(NS(=O)(=O)c3ccccc3)c2O[C@H]1CN(C)S(=O)(=O)c1ccc(Cl)cc1	/	/	/	/	0.2	/
O=S(=O)(c1ccc2nc(N3CCN(c4ccc(F)cc4)CC3)ccc2c1)N1CCCCC1	-3.4	12.1	4.6	24.5*	1.0	2.1
Cc1cccc(OCC(=O)N/N=C/c2sc(=O)n(Cc3cccc(C(=O)O)c3)c2Cl)c1	8.2	-5.8	1.3	-0.3	-0.1	-0.8
C[C@H]1CN([C@@H](C)CO)C(=O)CCCn2cc(nn2)CO[C@H]1CN(C)C(=O)Nc1ccc(-c2cccs2)cc1	/	/	/	/	2.9	/
COc1cccc(NC(=O)C2CCCN2C(=O)Nc2cccc(F)c2)c1 (centres undefined)	11.9	3.3	-1.1	63.3*	/	/
CN1c2ccc(-c3cccc(C#N)c3)cc2[C@@H]2[C@@H](CCN2S(=O)(=O)c2ccccc2)[C@@H]1CO	/	/	/	/	-1.1	/
Cc1ccc(Nc2nc3c([nH]2)c(=O)[nH]c(=O)n3C)cc1	-0.8	2.1	44.9*	-2.3	/	-5.3
